Experimental data published in ChEMBL document CHEMBL1681711, “Discovery of a potent, orally bioavailable pyrimidine VLA-4 antagonist effective in a sheep asthma model” (Bioorg Med Chem Lett, 2011).
pIC50: −log10 of the molar value. Calls of active or inactive are those of the source. The rule behind the calls is not given here.

Legend:
Integrin alpha-4/beta-1 = Integrin alpha-4/beta-1 (Homo sapiens, UniProt P05556+P13612); assay: Inhibition of integrin alpha4beta1-mediated Jurkat cell adhesion to VCAM-1 by FACS analysis; assay type: cell-based
Procedure, shortened: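 α4β1-positive Jurkat cells were incubated with recombinant soluble VCAM-1, and binding of this ligand was measured by flow cytometry (FACS).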

Ovis aries [1] = assay: Antiasthamatic activity in po dosed sheep asthma model assessed as prevention of carbachol-induced late phase hyperresponsiveness; assay type: functional; conditions: read-out: MED
[2] = Drug excretion in Sprague-Dawley rat bile at 10 mg/kg, po; assay type: ADME, organism-based; set-up: dose 10 mg/kg, route oral; conditions: read-out: Activity
Ovis aries [3] = assay: Antiasthamatic activity in po dosed sheep asthma model assessed as prevention of carbachol-induced early phase hyperresponsiveness; assay type: functional; conditions: read-out: MED
[4] = Oral bioavailability in Sprague-Dawley rat at 10 mg/kg; assay type: ADME, organism-based; conditions: in vivo
Rattus norvegicus = assay: Volume of distribution in Sprague-Dawley rat at 10 mg/kg, iv and po; assay type: ADME, organism-based; set-up: dose 10 mg/kg, route oral; conditions: in vivo
Procedure, shortened: (§1)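 Male rats in each arm; the compound was given at 10 mg/kg both intravenously and orally, with parameters taken from these two arms.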

[5] = Bioavailability in Beagle dog at 3 mg/kg, iv and 10 mg/kg, po; assay type: ADME, organism-based, Canis lupus familiaris; conditions: in vivo
Procedure, shortened: (§2)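 Male dogs in each arm; the intravenous arm used 3 mg/kg and the oral arm 10 mg/kg.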

[6] = Volume of distribution in cynomolgus monkey at 3 mg/kg, iv and 10 mg/kg, po; assay type: ADME, organism-based, Macaca fascicularis; conditions: in vivo
Procedure, shortened: (§3)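 Male monkeys in each arm; the compound was given at 3 mg/kg intravenously and at 10 mg/kg orally.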

[7] = Half life in Sprague-Dawley rat at 10 mg/kg, iv and po; assay type: ADME, organism-based; set-up: dose 10 mg/kg, route oral; conditions: in vivo; procedure, shortened: as §1
Ovis aries [8] = assay: Antiasthamatic activity in sheep asthma model assessed as prevention of carbachol-induced hyperresponsiveness at 1 mg/kg, po; assay type: functional, organism-based; set-up: dose 1 mg/kg
[9] = Clearance in Beagle dog at 3 mg/kg, iv and 10 mg/kg, po; assay type: ADME, organism-based, Canis lupus familiaris; conditions: in vivo; procedure, shortened: as §2
[10] = Volume of distribution in Beagle dog at 3 mg/kg, iv and 10 mg/kg, po; assay type: ADME, organism-based, Canis lupus familiaris; conditions: in vivo; procedure, shortened: as §2
Ovis aries [11] = assay: Antiasthamatic activity in sheep asthma model assessed as prevention of carbachol-induced hyperresponsiveness at 0.3 mg/kg, po; assay type: functional, organism-based; set-up: dose 0.3 mg/kg
[12] = Half life in cynomolgus monkey at 3 mg/kg, iv and 10 mg/kg, po; assay type: ADME, organism-based, Macaca fascicularis; conditions: in vivo; procedure, shortened: as §3
[13] = Bioavailability in cynomolgus monkey at 3 mg/kg, iv and 10 mg/kg, po; assay type: ADME, organism-based, Macaca fascicularis; conditions: in vivo; procedure, shortened: as §3
[14] = Half life in Beagle dog at 3 mg/kg, iv and 10 mg/kg, po; assay type: ADME, organism-based, Canis lupus familiaris; conditions: in vivo; procedure, shortened: as §2
[15] = Bioavailability in Sprague-Dawley rat at 10 mg/kg, iv and po; assay type: ADME, organism-based; conditions: in vivo; procedure, shortened: as §1
[16] = Clearance in cynomolgus monkey at 3 mg/kg, iv and 10 mg/kg, po; assay type: ADME, organism-based, Macaca fascicularis; conditions: in vivo; procedure, shortened: as §3

Chain of Integrin alpha-4/beta-1 (P05556 whole entry): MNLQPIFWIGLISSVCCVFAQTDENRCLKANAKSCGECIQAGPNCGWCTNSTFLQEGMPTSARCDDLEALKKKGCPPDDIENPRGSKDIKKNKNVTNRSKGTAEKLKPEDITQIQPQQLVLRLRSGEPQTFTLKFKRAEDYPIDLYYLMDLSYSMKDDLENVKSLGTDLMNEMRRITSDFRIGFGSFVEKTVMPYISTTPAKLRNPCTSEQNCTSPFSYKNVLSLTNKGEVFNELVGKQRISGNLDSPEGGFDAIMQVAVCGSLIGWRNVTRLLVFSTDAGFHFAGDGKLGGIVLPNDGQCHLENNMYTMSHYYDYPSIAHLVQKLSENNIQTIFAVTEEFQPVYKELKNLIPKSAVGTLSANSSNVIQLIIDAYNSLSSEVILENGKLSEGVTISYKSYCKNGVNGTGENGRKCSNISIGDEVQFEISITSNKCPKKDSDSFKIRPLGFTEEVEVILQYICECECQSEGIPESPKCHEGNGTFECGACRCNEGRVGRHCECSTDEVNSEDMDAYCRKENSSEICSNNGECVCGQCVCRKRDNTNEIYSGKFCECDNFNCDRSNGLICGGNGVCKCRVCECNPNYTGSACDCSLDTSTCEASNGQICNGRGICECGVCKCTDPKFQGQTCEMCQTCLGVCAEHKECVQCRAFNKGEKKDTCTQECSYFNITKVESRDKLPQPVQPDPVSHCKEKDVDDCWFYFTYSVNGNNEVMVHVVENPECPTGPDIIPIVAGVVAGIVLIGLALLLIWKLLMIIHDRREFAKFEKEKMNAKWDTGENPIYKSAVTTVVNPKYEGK
Chain of Integrin alpha-4/beta-1 (P13612 whole entry): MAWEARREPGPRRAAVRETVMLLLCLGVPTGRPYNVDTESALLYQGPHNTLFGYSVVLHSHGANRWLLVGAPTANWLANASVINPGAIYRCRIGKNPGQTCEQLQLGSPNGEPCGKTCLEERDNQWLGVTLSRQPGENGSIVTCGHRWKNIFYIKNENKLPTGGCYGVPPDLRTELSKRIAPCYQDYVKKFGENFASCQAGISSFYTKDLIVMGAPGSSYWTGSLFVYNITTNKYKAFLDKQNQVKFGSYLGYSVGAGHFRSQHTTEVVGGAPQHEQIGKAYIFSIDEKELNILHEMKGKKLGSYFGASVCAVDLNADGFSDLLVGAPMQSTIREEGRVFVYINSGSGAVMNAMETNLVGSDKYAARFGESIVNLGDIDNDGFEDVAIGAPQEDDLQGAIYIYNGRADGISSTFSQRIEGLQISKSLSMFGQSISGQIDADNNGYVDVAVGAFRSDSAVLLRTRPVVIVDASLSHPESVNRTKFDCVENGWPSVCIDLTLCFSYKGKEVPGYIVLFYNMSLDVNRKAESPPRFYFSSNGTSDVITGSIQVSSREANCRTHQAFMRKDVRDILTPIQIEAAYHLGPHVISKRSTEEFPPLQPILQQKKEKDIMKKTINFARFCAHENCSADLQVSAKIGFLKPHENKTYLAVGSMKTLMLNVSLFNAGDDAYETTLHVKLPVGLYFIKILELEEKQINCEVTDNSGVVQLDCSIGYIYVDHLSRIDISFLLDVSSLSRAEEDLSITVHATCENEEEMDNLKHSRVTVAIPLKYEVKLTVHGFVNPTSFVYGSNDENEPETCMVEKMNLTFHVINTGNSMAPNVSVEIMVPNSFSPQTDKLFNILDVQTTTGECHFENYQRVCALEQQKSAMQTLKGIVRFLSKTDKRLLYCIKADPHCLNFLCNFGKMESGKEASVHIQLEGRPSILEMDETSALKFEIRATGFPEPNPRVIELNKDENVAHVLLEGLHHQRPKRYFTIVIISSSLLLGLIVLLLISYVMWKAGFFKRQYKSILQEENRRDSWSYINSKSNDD

Row | Compound | pIC50 (Integrin alpha-4/beta-1) | also measured
1 | COc1ccccc1-c1cncnc1N[C@@H](Cc1ccc(OC(=O)N(C)C)cc1)C(=O)O | 7.80 | –
2 | Cc1ccccc1-c1cnc(N(C)c2ccc(Cl)cc2)nc1N[C@@H](Cc1ccc(OC(=O)N(C)C)cc1)C(=O)O | 6.97 | –
3 | Cc1ccccc1-c1cnc(N(C)C2CCCCC2)nc1N[C@@H](Cc1ccc(OC(=O)N(C)C)cc1)C(=O)O | 7.70 | minimal effective dose (Ovis aries [1]): 10 mg/kg; dose excreted [2]: < 3%; minimal effective dose (Ovis aries [3]): 10 mg/kg; bioavailability [4]: 26%
4 | CN(C)C(=O)Oc1ccc(C[C@H](Nc2ncncc2-c2cccc([N+](=O)[O-])c2)C(=O)O)cc1 | 6.74 | –
5 | CN(C)C(=O)Oc1ccc(C[C@H](Nc2ncncc2-c2c(F)cccc2F)C(=O)O)cc1 | 7.57 | –
6 | Cc1ccccc1-c1cnc(N2CCCCC2)nc1N[C@@H](Cc1ccc(OC(=O)N(C)C)cc1)C(=O)O | 7.49 | –
7 | Cc1ccccc1-c1cncnc1N[C@@H](Cc1ccc(OC(=O)N(C)C)cc1)C(=O)O | 7.60 | –
8 | Cc1cc(C)c(-c2cncnc2N[C@@H](Cc2ccc(OC(=O)N(C)C)cc2)C(=O)O)c(C)c1 | 7.00 | –
9 | CN(C)C(=O)Oc1ccc(C[C@H](Nc2ncncc2-c2cccnc2)C(=O)O)cc1 | 6.89 | –
10 | CN(C)C(=O)Oc1ccc(C[C@H](Nc2ncncc2-c2cccs2)C(=O)O)cc1 | 7.80 | –
11 | CN(C)C(=O)Oc1ccc(C[C@H](Nc2ncncc2-c2ccccc2C(F)(F)F)C(=O)O)cc1 | 7.05 | –
12 | Cc1ccccc1-c1cnc(N(C)C2CC2)nc1N[C@@H](Cc1ccc(OC(=O)N(C)C)cc1)C(=O)O | 7.70 | –
13 | CN(C)C(=O)Oc1ccc(C[C@H](Nc2ncncc2-c2cccc(Cl)c2Cl)C(=O)O)cc1 | 7.11 | –
14 | Cc1noc(C)c1-c1cncnc1N[C@@H](Cc1ccc(OC(=O)N(C)C)cc1)C(=O)O | > 9.00 | –
15 | CN(C)C(=O)Oc1ccc(C[C@H](Nc2ncnc3ccccc23)C(=O)O)cc1 | 6.72 | –
16 | CN(C)C(=O)Oc1ccc(C[C@H](Nc2ncncc2-c2ccncc2)C(=O)O)cc1 | 7.07 | –
17 | Cc1ccccc1-c1cnc(N(C)CC(C)C)nc1N[C@@H](Cc1ccc(OC(=O)N(C)C)cc1)C(=O)O | 8.15 | –
18 | CN(C)C(=O)Oc1ccc(C[C@H](Nc2nc(N(C)C3CCCCC3)nc3ccccc23)C(=O)O)cc1 | 8.10 | –
19 | CN(C)C(=O)Oc1ccc(C[C@H](NC(=O)c2ccccc2)C(=O)O)cc1 | 6.89 | –
20 | CN(C)C(=O)Oc1ccc(C[C@H](Nc2ncncc2-c2ccccc2F)C(=O)O)cc1 | 7.74 | –
21 | CN(C)C(=O)Oc1ccc(C[C@H](Nc2ncncc2-c2ccc[nH]2)C(=O)O)cc1 | 7.12 | –
22 | CN(C)C(=O)Oc1ccc(C[C@H](Nc2ncncc2-c2ccccc2)C(=O)O)cc1 | 6.52 | –
23 | CCCN(CC)c1ncc(-c2ccccc2C)c(N[C@@H](Cc2ccc(OC(=O)N(C)C)cc2)C(=O)O)n1 | 8.31 | –
24 | Cc1ccsc1-c1cncnc1N[C@@H](Cc1ccc(OC(=O)N(C)C)cc1)C(=O)O | 8.30 | –
25 | Cc1ccccc1-c1cnc(N(C)C2CCN(C)CC2)nc1N[C@@H](Cc1ccc(OC(=O)N(C)C)cc1)C(=O)O | 7.17 | –
26 | Cc1ccccc1-c1cnc(N(C)C2CCC2)nc1N[C@@H](Cc1ccc(OC(=O)N(C)C)cc1)C(=O)O | 8.00 | –
27 | CCN(CC)c1ncc(-c2ccccc2C)c(N[C@@H](Cc2ccc(OC(=O)N(C)C)cc2)C(=O)O)n1 | 8.24 | –
28 | Cc1ccccc1-c1cnc(N(C)C)nc1N[C@@H](Cc1ccc(OC(=O)N(C)C)cc1)C(=O)O | 7.54 | –
29 | CCN(C)c1ncc(-c2ccccc2C)c(N[C@@H](Cc2ccc(OC(=O)N(C)C)cc2)C(=O)O)n1 | 8.28 | –
30 | CCN(CC)c1ncc(-c2c(C)noc2C)c(N[C@@H](Cc2ccc(OC(=O)N(C)C)cc2)C(=O)O)n1 | – | Vd (Rattus norvegicus): 0.346 L/kg; bioavailability [5]: 59%; Vd [6]: 1.29 L/kg; half-life [7]: 1.4 h; Activity (Ovis aries [8]): Active; clearance [9]: 6.73 mL/min/kg; Vd [10]: 0.524 L/kg; Activity (Ovis aries [11]): inactive; half-life [12]: 1.1 h; bioavailability [13]: 16%; half-life [14]: 0.9 h; bioavailability [15]: 19%; clearance [16]: 13.5 mL/min/kg
